CCR6 antagonist: CCR6 receptor antagonists, primary screen, cell-based, CHO-K1, luminescence, beta-arrestin, uHTS; AID 493098, 2011; 340,000 tested, 0.49% active; CHO-K1 CCR6 PathHunter beta-arrestin, CCL20-stimulated; inhibition, % at 20 µM; C-C chemokine receptor type 6 (Homo sapiens), P51684;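 active means compounds whose inhibition of the agonist-driven luminescence signal at 20 µM reaches about 50%, limit read from the data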;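 further: cells stimulated with CCL20 at 14 nM final; plate controls were DMSO with CCL20 for no effect and DMSO without agonist for full effect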
Target sequence (P51684 whole entry, looked up): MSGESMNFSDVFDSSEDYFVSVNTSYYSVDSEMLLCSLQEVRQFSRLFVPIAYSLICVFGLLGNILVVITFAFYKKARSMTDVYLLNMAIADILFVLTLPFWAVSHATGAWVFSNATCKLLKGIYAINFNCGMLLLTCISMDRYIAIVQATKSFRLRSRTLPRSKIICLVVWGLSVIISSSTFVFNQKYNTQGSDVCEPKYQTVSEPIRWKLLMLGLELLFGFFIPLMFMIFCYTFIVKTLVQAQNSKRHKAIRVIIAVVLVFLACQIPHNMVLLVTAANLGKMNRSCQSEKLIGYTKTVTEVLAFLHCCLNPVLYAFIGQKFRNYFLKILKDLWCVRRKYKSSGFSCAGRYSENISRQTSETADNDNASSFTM
CXCR6 inh: CXCR6 receptor inhibitors, primary screen, cell-based, beta-arrestin, luminescence, CHO-K1 PathHunter, 1536-well; C-X-C chemokine receptor type 6 (Homo sapiens), O00574; inhibition, % at 20 µM; 360,000 tested, 0.36% active; in the data active means inhibition above about 34%, passing the limit was not always enough;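 further: antagonist mode with CXCL16 agonist at 10 nM final; 0% = 10 nM CXCL16 with DMSO and 100% = unstimulated wells without agonist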
APJ ag: agonists of human apelin receptor APJ, primary screen, CHO-K1 cells, PathHunter beta-arrestin, luminescence. AID 2520, 2010. 0% DMSO wells, 100% apelin. P35414. 330,000 tested, 0.11% active. activation, % at 20 µM;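 active means activation more than six SD over the plate average, tested at 20 µM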;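 further: 0% = DMSO alone and 100% = apelin-13 at 10 nM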
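Test system: CHO-K1 APJ beta-arrestin complementation cell line. Amount: cell density 1000 per well. Controls: DMSO negative, 10 nM Apelin-13 positive. Signal: luminescent beta-gal fragment complementation, chemiluminescent substrate. Read-out basis: agonist-driven arrestin binding to APJ. Timing: compound stimulation 90 min at 25 °C, detection 60 min.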
EBI2 block: EBI2 receptor antagonists, beta-arrestin recruitment, primary screen, cell-based, luminescence, 7a,25-OHC stimulation, uHTS; inhibition, % at 5 µM; G-protein coupled receptor 183 (Homo sapiens), P32249; 360,000 tested, 0.81% active; 7a,25-OHC stimulated; in the data active means inhibition above about 38%;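 further: enzyme fragment complementation signal reports receptor beta-arrestin coupling in cells; 0% = agonist plus DMSO wells and 100% = wells without agonist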
m5-HT2A agonist: mouse Htr2a agonists via beta-arrestin recruitment, primary screen, cell-based, luminescence | 5-hydroxytryptamine receptor 2A (Mus musculus), P35363 | CHO-K1 mHTR2A beta-arrestin complementation; percent of 30 µM serotonin response | activation, % at 7.6 µM | 360,000 tested, 0.66% active | AID 624169, 2012;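 active means activation above a run cutoff, the mean activation of all tested compounds plus 3 SD, cut at about 14% in these data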;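 further: 0% = plate median of compound wells and 100% = 30 µM serotonin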
APJ antagonist: antagonists of human apelin receptor APJ, primary screen, CHO-K1 cells, beta-arrestin complementation, luminescence. AID 2521, 2010. 330,000 tested, 0.32% active. inhibition, % at 20 µM. P35414;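 active means inhibition above about 40% at 20 µM, limit read from the data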;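 further: cells challenged with 10 nM apelin-13 agonist together with compound; plate controls were apelin-13 plus DMSO wells for no effect and DMSO wells lacking apelin-13 for full effect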
EBI2 conf: EBI2 antagonist hit retest, beta-arrestin, confirmation, cell-based, single concentration, luminescence, 7a,25-OHC stimulation. shares compounds with EBI2 block. 7a,25-OHC antagonism. inhibition, % at 5 µM. 2,400 tested, 29% active. AID 651997, 2013;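 active means inhibition of at least 50%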
EBI2 agonist: EBI2 agonist activity of antagonist hits, confirmation, counter-screen for EBI2 antagonist project, cell-based, single concentration, agonist mode, luminescence; shares compounds with EBI2 block; EBI2-expressing cells, 60 min; 0% vehicle, 100% 7α,25-dihydroxycholesterol control; activation, % at 5 µM; 2,400 tested, under 10 active; AID 652000, 2013;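 active means activation of at least 50%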
bGal cs: E. coli beta-galactosidase enzyme inhibition, confirmation, counter-screen for EBI2 antagonist project, biochemical, luminescence, single concentration. 2,400 tested, 1% active. inhibition, % at 5 µM. shares compounds with EBI2 block. AID 652176, 2013. purified beta-galactosidase, luminescent Galacton Star, 15 min;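 active means replicate-average signal at least 3 plate SD below neutral wells, shown as high inhibition, flagging enzyme-inhibiting false positives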;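 further: 0% = DMSO wells with enzyme and 100% = wells lacking enzyme; higher means stronger loss of beta-gal luminescence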
An asterisk follows results filed as active. Hits are enriched below; roughly 2.1% of the tested compounds scored in any of these assays.

For O=C(Oc1ccc(-c2cnc3ccccc3n2)cc1)c1cc([N+](=O)[O-])ccc1Cl the results were CCR6 antagonist 12, CXCR6 inh 1, APJ ag 6, EBI2 block 55*, m5-HT2A agonist 0, APJ antagonist -13, EBI2 conf 12, EBI2 agonist 0 and bGal cs 4.
For Cc1cc(C(=O)NCC(=O)OCC(=O)N(C2CCCCC2)C2CCCCC2)ccc1[N+](=O)[O-] the results were CCR6 antagonist 11, CXCR6 inh -2, APJ ag -3, EBI2 block 81*, m5-HT2A agonist -4, APJ antagonist 8, EBI2 conf 47, EBI2 agonist -1 and bGal cs -8.
`C=C1C(=O)O[C@@H]2[C@H]1CC[C@H](C)[C@]1(O)CCC(=O)[C@@]21C` gave CCR6 antagonist 5, CXCR6 inh -6, APJ ag -4, EBI2 block -2, m5-HT2A agonist 7 and APJ antagonist 9.
COc1ccc(Nc2cc(C)nc3ccccc23)cc1 was read as CCR6 antagonist -1, CXCR6 inh -1, APJ ag -2, EBI2 block -6, m5-HT2A agonist 0 and APJ antagonist 0.
O=C(Nc1ccc(Oc2ccccc2)nc1)C1CCCCN1Cc1ccc(OCCO)cc1 (stereo unspecified) was read as CCR6 antagonist 2, CXCR6 inh -10, APJ ag 10, EBI2 block 66*, m5-HT2A agonist -3, APJ antagonist -22, EBI2 conf 42, EBI2 agonist -1 and bGal cs 12.
COc1ccc([C@H]2CC(=O)C=C(c3cccc4c3sc3ccccc34)C2)cc1OC was read as CCR6 antagonist 15, CXCR6 inh 1, APJ ag -2, EBI2 block 59*, m5-HT2A agonist -9, APJ antagonist -17, EBI2 conf 16, EBI2 agonist 0 and bGal cs -13.
For C(=C\c1ccccc1)/CN1CCN(C(c2cccs2)c2nnnn2-c2ccc3c(c2)OCCO3)CC1 (stereo unspecified) the results were CXCR6 inh 8, EBI2 block 72*, m5-HT2A agonist -10, EBI2 conf 30, EBI2 agonist 0 and bGal cs -17.
Screening COc1ccc(C(=O)CN2CC(C)SC2=Nc2ccc(Cl)cc2)cc1 (stereo unspecified) returned CCR6 antagonist 24, CXCR6 inh 0, APJ ag 0, EBI2 block 44*, m5-HT2A agonist -2, APJ antagonist 18, EBI2 conf 27, EBI2 agonist 0 and bGal cs 5.
Screening O=C(Nc1cccc(S(=O)(=O)NC2=NCCC2)c1)c1cc(=O)[nH]c2ccccc12 returned CCR6 antagonist 3, CXCR6 inh -7, APJ ag 0, EBI2 block -5, m5-HT2A agonist -2 and APJ antagonist -19.
`Cc1cccc(OCC(=O)Nc2ccccc2N2CCCCC2)c1C` gave CCR6 antagonist 40, CXCR6 inh 7, APJ ag -2, EBI2 block 43*, m5-HT2A agonist 4, APJ antagonist -7, EBI2 conf 11, EBI2 agonist -1 and bGal cs -8.
For NS(=O)(=O)c1cc(C(=O)OCC(=O)Nc2ccc3c(c2)OCO3)ccc1Cl the results were CCR6 antagonist -2, CXCR6 inh 4, APJ ag -4, EBI2 block -6, m5-HT2A agonist -3 and APJ antagonist -3.
`CCCCN(C=O)c1c(CC)nc2c(OCC(=O)C(C)(C)C)cccn12` gave CXCR6 inh 5, EBI2 block -10 and m5-HT2A agonist 10.
`COc1ccc(NC(=O)c2ccc(OC(=S)N(C)c3ccc(OC)cc3)cc2)cc1` gave CCR6 antagonist 6, CXCR6 inh -5, APJ ag 6, EBI2 block 86*, m5-HT2A agonist -1, APJ antagonist -11, EBI2 conf 74*, EBI2 agonist -2 and bGal cs -9.
`CCOc1ccc(N(C)S(=O)(=O)c2csc(C(N)=O)c2)cc1` gave CCR6 antagonist 7, CXCR6 inh -5, APJ ag 0, EBI2 block 12, m5-HT2A agonist 3 and APJ antagonist -8.
O=C(Nc1ccccc1)c1ccc(CN2CCC(Cc3ccccc3)CC2)cc1 was read as CCR6 antagonist 19, CXCR6 inh 11, APJ ag -4, EBI2 block 65*, m5-HT2A agonist -8, APJ antagonist 9, EBI2 conf 32, EBI2 agonist -1 and bGal cs 6.
For COc1ccc2c(c1)c1nc3n(c(=O)c1n2CC(=O)Nc1cc(C)[nH]n1)CCS3 the results were APJ ag 4 and APJ antagonist 0.
CCCOc1ccc(C2=CC(=O)C[C@H](c3ccc(OC)cc3)C2)cc1 was read as CCR6 antagonist 10, CXCR6 inh 8, APJ ag -6, EBI2 block 67*, m5-HT2A agonist -4, APJ antagonist 7, EBI2 conf 35, EBI2 agonist 0 and bGal cs -13.
For Oc1csc(Cc2nc(-c3ccc(Br)cc3)cs2)n1 the results were CCR6 antagonist 21, CXCR6 inh 5, APJ ag -3, EBI2 block 4, m5-HT2A agonist 3 and APJ antagonist -8.
`CCOc1cc2[nH]c(=S)n(CCCOC)c(=O)c2cc1OCC` gave CCR6 antagonist -1, CXCR6 inh 5, APJ ag -2, EBI2 block 11, m5-HT2A agonist 4 and APJ antagonist -21.
`O=C(Nc1ccccc1F)Nc1ccccc1N1CCCCC1` gave CCR6 antagonist 16, CXCR6 inh 8, APJ ag 2, EBI2 block 53*, m5-HT2A agonist 1, APJ antagonist 6, EBI2 conf 6, EBI2 agonist -1 and bGal cs -14.
